Assays:
[1] = target: human guanine N-7 RNA MTase (hRNMTase) (Homo sapiens, UniProt O43148); test: Inhibition of human RNA MTase; type: biochemical
hRNMTase = hRNMTase (Homo sapiens, UniProt O43148); test: [3H]SAM competition binding assay
WNV MTase [2] = target: T1, WNV MTase (West Nile virus, UniProt Q9Q6P4); test: [3H]SAM competition binding assay; details: positive control, dose response
Summary of the method: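 For G-25 filtration SAM competition, 0.6 μM WNV MTase is mixed with [methyl-3H]-SAM (about 14.1 nM final) and a 3-fold dilution series of test compound starting at 60 μM. Mixtures stand 2 h at room temperature and are spun through G-25 mini-columns. The eluted MTase-bound 3H is quantified by scintillation counting. Points are run in duplicate.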

WNV (NY99) = test: Viral titer reduction assay; type: cell-based, West Nile virus; details: A549 cells, WNV MOI 0.1, 42 h
Summary of the method: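 About 2 × 10^5 A549 cells per well are treated 24-30 h after seeding, in triplicate. Test compound, made at 2X in medium with 2% DMSO, is added, followed immediately by WNV NY99 at MOI 0.1 PFU/cell. After 42 h at 37°C, culture fluid is titred by plaque assay on confluent Vero monolayers under a 0.6% agar overlay with a neutral red second overlay. EC50 comes from nonlinear regression of the dose–response curve.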

WNV MTase [3] = target: T1, WNV MTase; test: In vitro 2'-O methylation inhibition assay; type: biochemical
Summary of the method: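 2'-O methylation is followed as conversion of m7G*pppA-RNA to m7G*pppAm-RNA. Each reaction contains 1.5 μM WNV MTase, 80 μM SAM, 0.36 μM m7G*pppA-RNA substrate and a range of test compound concentrations. Products are digested with nuclease P1, and the caps are separated by TLC and quantified by PhosphorImager. Activity is taken from m7G*pppA versus m7G*pppAm, with no-compound activity set at 100%. IC50 comes from a dose–response fit; Ki comes from Cheng-Prusoff.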

WNV MTase [4] = target: T1, WNV MTase; test: In vitro N7 methylation inhibition assay; type: biochemical

T1 sequence (Q9Q6P4 2529-2794): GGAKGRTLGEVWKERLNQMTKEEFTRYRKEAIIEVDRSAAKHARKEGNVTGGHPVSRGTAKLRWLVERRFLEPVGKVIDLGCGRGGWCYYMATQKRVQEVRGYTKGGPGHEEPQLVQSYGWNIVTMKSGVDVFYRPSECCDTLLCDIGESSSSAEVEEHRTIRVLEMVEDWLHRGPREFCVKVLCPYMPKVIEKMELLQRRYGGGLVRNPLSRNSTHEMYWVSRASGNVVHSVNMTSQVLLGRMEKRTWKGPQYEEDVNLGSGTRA
Sequence of hRNMTase (O43148 whole entry): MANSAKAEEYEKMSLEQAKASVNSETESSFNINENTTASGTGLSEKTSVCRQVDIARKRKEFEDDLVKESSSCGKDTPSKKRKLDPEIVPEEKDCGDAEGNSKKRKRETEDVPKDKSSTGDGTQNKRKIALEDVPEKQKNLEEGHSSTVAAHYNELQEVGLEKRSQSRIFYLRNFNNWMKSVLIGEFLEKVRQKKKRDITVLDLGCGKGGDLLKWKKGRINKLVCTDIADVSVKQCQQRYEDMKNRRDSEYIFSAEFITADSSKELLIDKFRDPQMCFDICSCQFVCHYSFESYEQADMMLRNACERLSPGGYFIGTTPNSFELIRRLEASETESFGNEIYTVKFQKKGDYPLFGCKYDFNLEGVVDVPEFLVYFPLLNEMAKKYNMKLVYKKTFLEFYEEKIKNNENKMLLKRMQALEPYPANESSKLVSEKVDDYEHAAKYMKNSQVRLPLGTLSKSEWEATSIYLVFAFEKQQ
Sequence of human guanine N-7 RNA MTase (hRNMTase) (O43148 whole entry): as above

SMILES | IC50 [1] [µM] | Inhibition of [3H]SAM binding to hRNMTase (in words) (hRNMTase; control, dose response) | Inhibition of 3H-labeled SAM-MTase complex formation (in words) (WNV MTase [2]) | Concentration giving one logarithmic order of reduction in the WNV replication (WNV (NY99)) [μM] | Hill coef. (2'-O) (WNV MTase [3]; dose-response curve of 2'-O MTase inhibition) | Fold lower Ki than GRL-001 (2'-O inhibition) (WNV MTase [3]; relative to GRL-001) [fold] | Inhibition of hRNMTase activity (in words) ([1]; even at 300 μM compound concentration) | Inhibition of [3H]SAM binding to hRNMTase (in words) (hRNMTase; 300 μM compound) | Inhibition of N-7 MTase activity (in words) (WNV MTase [4]) | Hill coef. (N-7) (WNV MTase [4]; dose-response curve of N-7 MTase inhibition) | Fold lower Ki than GRL-001 (N-7 inhibition) (WNV MTase [4]; relative to GRL-001) [fold]
Nc1ncnc2c1ncn2[C@@H]1O[C@H](C[C@@H](N)CC[C@H](N)C(=O)O)[C@@H](O)[C@H]1O [SIN, Sinefungin, reference compound] | ~41.2 | decreased the SAM binding very efficiently | very efficiently in a dose-dependent manner | – | – | – | – | – | – | – | –
CCOC(=O)[C@@](C)(O)[C@@H]1C[C@@H](CO[Si](c2ccccc2)(c2ccccc2)C(C)(C)C)O[C@H]1n1cc(F)c(=O)[nH]c1=O [GRL-003] | – | – | – | 50 | 2.8 | 12 | did not inhibit | did not inhibit | only moderately inhibited | 0.9 | 5
